Test [1] concerns the target Estrogen receptor beta (Homo sapiens) (UniProt Q92731). As to the kind of experiment: Transcriptional antagonistic efficacy against ERbeta at 10e-6 M by cotransfectio in HEC-1 cells. It is filed as functional, cell-based. In a few lines:
(§1)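 Cotransfection in HEC-1 cells as for agonism: ERα or ERβ vector, 2ERE-pS2-Luc reporter, β-galactosidase control, lipofectin for 5 h. Ligand at 10^-6 M was given together with 10^-9 M estradiol for 24 h. Luciferase activity was normalized to β-galactosidase and expressed relative to 10^-9 M estradiol alone, set at 100%.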

The target of test [2] is T1, Estrogen receptor (Homo sapiens) (UniProt P03372).
T1 sequence (whole entry): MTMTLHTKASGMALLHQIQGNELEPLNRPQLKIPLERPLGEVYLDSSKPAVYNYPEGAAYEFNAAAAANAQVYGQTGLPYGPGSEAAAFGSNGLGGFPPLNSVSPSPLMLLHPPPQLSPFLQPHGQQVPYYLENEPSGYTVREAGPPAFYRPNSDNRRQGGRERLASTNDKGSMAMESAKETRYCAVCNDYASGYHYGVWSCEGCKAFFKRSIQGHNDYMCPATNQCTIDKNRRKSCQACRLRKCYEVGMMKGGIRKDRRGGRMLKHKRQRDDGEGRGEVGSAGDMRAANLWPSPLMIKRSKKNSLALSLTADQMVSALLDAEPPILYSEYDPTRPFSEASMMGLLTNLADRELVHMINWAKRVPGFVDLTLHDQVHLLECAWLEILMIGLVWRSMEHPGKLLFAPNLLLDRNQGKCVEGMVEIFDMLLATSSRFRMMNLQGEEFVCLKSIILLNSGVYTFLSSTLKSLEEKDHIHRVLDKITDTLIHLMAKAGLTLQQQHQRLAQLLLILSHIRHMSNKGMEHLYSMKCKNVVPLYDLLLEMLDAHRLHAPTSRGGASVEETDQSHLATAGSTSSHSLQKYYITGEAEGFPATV
As to the kind of experiment: Transcriptional agonistic efficacy against ER alpha at 10e-6 M by cotransfection in HEC-1 cells. Type of test: functional, cell-based. In a few lines:
(§2)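 HEC-1 cells were grown in charcoal dextran-treated calf serum medium without phenol red. They were lipofected for 5 h at 37 °C with ERα or ERβ expression vector, 2ERE-pS2-Luc reporter and pCMV β-galactosidase control. Agonist screen used 10^-8 and 10^-6 M ligand for 24 h. Read-out is luciferase corrected by β-galactosidase, expressed as % of the 10^-9 M estradiol response.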

Test [3] concerns the target Estrogen receptor (Homo sapiens) (UniProt Q92731+P03372). As to the kind of experiment: Ratio of binding affinity for purified human estrogen beta receptors to that of binding affinity for purified human estrogen alpha receptors.
In test [4] the target is Estrogen receptor beta (Homo sapiens) (UniProt Q92731). Briefly: Transcriptional agonistic efficacy against ER beta at 10e-6 M was determined by cotransfection in HEC-1 cells. It is filed as functional, cell-based. In a few lines: as §2
Test [5] addresses T1, Estrogen receptor (Homo sapiens). Briefly: Transcriptional agonistic efficacy against ER alpha at 10e-8 M by cotransfection in HEC-1 cells. It is filed as functional, cell-based. In outline:
as §2

Test [6] addresses Estrogen receptor beta (Homo sapiens) (UniProt Q92731). Briefly: Transcriptional agonistic efficacy against ER beta at 10e-8 M by cotransfection in HEC-1 cells. It is filed as functional, cell-based. In a few lines:
as §2

The target is the same in test [7]. As to the kind of experiment: Binding affinity for purified human Estrogen receptor beta by displacement of [3H]estradiol. On the technique in general: In a radioligand displacement assay an active substance lowers the binding of a labelled ligand.
In test [8] the target is T1, Estrogen receptor (Homo sapiens). As to the kind of experiment: Transcriptional antagonistic efficacy agains ER alpha at 10e-6 M by cotransfection in HEC-1 cells. Type of test: functional, cell-based. In outline:
as §1

Test [9] has the same target. As to the kind of experiment: Binding affinity for purified human Estrogen receptor alpha was determined using a competitive radiometric binding assay with [3H]estradiol.
Test [10] concerns the target Estrogen receptor beta (Homo sapiens) (UniProt Q92731). As to the kind of experiment: Binding affinity for purified human Estrogen receptor beta was determined using a competitive radiometric binding assay with estradiol.

Estrogen receptor beta (Homo sapiens), sequence (Q92731 whole entry): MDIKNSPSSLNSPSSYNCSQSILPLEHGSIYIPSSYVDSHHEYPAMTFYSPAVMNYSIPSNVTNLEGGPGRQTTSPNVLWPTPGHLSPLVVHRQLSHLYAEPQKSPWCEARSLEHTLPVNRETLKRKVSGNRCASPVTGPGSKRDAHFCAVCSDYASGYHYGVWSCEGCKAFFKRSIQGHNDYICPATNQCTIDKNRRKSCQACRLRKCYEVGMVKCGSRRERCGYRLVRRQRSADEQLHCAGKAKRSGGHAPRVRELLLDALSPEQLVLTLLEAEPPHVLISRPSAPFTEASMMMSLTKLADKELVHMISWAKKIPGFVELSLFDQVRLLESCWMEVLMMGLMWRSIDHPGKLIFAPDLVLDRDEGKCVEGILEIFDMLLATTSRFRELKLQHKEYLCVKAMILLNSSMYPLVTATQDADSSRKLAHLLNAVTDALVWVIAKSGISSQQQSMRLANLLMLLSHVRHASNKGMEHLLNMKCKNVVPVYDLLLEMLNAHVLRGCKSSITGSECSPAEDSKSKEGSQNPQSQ

On to `Oc1ccc(C(=C2C3CCCC2CCC3)c2ccc(O)cc2)cc1`, for which the Efficacy stood at 2% in test [1]; 22% in test [2]; 2% in test [4]; 25% in test [5]; 2% in [6]; 23% in test [8]. Besides, the Ratio in test [3] came to 0.59. Also, the values for the RBA in test [7] and in test [9] were 301% and 513%, respectively.
For the molecule `Oc1ccc(C(=C2CC3CC2C2CCCC32)c2ccc(O)cc2)cc1` (stereo not drawn), the Efficacy in test [1] came to 2%; in test [2], 26%; in test [4], 2%; in test [5], 27%; in test [6], 2%; in test [8], 35%. For the same molecule, the Ratio in [3] turned out to be 1.3. Further, the RBA was 125% in test [10] and 97% in [9].
For the molecule `Oc1ccc(C(=C2C3CCCC2CCC3)c2ccc(O)c(O)c2)cc1`, the Efficacy in [1] was determined as 2%; in test [2] it was 20%; in test [4], 2%; in test [5], 15%; in test [6], 2%; in [8] it was 38%. Also, the Ratio in [3] worked out at 1.7. Also, the RBA in test [10] came out at 187%; in test [9], 108%.
Consider `Oc1ccc(C(=C2C3CC4CC(C3)CC2C4)c2ccc(O)cc2)cc1`, for which the Efficacy was 2% in [1]; 20% in test [2]; 2% in test [4]; 20% in test [5]; 2% in [6]; 19% in test [8]. In test [3], the Ratio was found to be 1.3. In addition, the RBA in test [10] is 317%; in test [9], 243%.
As to `CC1(C)CC(=C(c2ccc(O)cc2)c2ccc(O)cc2)C[C@]2(C)C(C)(C)[C@H]3CC[C@@]12C3`, the Efficacy in [1] turned out to be 15%; in [2], 4%; in test [4], 1%; in test [5], 1%; in test [6], 1%; in [8] it was 30%. The Ratio in test [3] amounted to 1.4. Besides, the RBA in test [10] is 13%; in test [9] it was 9%.
`Oc1ccc(C(=C2CCCCC2)c2ccc(O)cc2)cc1`: the Efficacy in test [1] came out at 4%; in test [2], 12%; in test [4] it was 3%; in test [5], 9%; in test [6] it was 2%; in test [8], 22%. The Ratio in test [3] came out at 4.9. For the same molecule, the RBA in test [10] was 334%; in test [9] it was 68%.
Turning to `Oc1ccc(C(c2ccc(O)cc2)C2C3CCCC2CCC3)cc1` (stereo not drawn), the Efficacy in test [1] came out at 55%; in test [2], 41%; in test [4] it was 50%; in test [5] it was 16%; in [6], 21%; in [8] it was 40%. Also, the Ratio in test [3] came out at 0.87. The RBA in test [10] is 13%; in [9], 15%.
Consider `Oc1ccc(C(=C2C3CCCC2CCC3)c2ccc(F)cc2)cc1`, for which the Efficacy was 16% in [1]; 63% in test [2]; 10% in [4]; 58% in [5]; 7% in test [6]; 65% in test [8]. Moreover, in test [3], the Ratio is 1.3. Also, the RBA in test [7] stood at 52%; in [9] it was 40%.
Consider `Oc1ccc(C(=C2C3CCCC2CCC3)c2cccc(O)c2)cc1`, for which the Ratio in test [3] turned out to be 1.9. The RBA was 89% in test [10] and 46% in test [9].
As to `CC12CCC(C1)C(C)(C)C2=C(c1ccc(O)cc1)c1ccc(O)cc1` (stereo not drawn), the Efficacy was 13% in test [1]; 11% in test [2]; 3% in test [4]; 5% in [5]; 2% in [6]; 18% in test [8]. Moreover, the Ratio in test [3] is 0.8. For the same molecule, the figures for the RBA in test [10] and in test [9] were 8% and 10%, respectively.
Regarding `Oc1ccc(C(c2ccc(O)cc2)C2CCCCC2)cc1`, the Ratio in test [3] was 2.8. Also, the RBA in test [10] is 9%; in test [9], 3.2%.
As to `Oc1ccc(C(=C2C3CCCC2CCC3)c2ccccc2)cc1`, the Efficacy is 22% in test [1]; 80% in test [2]; 17% in [4]; 71% in test [5]; 8% in test [6]; 83% in test [8]. Moreover, the Ratio in [3] came out at 1.1. The RBA in test [10] turned out to be 35%; in test [9], 31%.
With `CC12CCC(CC1=C(c1ccc(O)cc1)c1ccc(O)cc1)C2(C)C` (stereo not drawn), the Efficacy in test [1] stood at 4%; in [2], 28%; in test [4] it was 4%; in test [5] it was 24%; in test [6], 3%; in test [8], 21%. Also, in [3], the Ratio came to 3.3. Further, the RBA in test [10] was found to be 189%; in test [9], 57%.
Turning to `Oc1ccc(C2(c3ccc(O)cc3)C3CCCC2CCC3)cc1`, the Efficacy worked out at 78% in [1]; 6% in test [2]; 4% in test [4]; 1% in test [5]; 2% in test [6]; 43% in test [8]. Also, the Ratio in test [3] worked out at 0.81. For the same molecule, the figures for the RBA in test [10] and in test [9] were 0.25% and 0.31%, respectively.
`Oc1ccc(C(=C2CC3CCC2C3)c2ccc(O)cc2)cc1` (stereo not drawn): the Efficacy in test [1] worked out at 3%; in test [2], 22%; in test [4] it was 3%; in [5] it was 25%; in test [6] it was 3%; in [8] it was 32%. For the same molecule, in test [3], the Ratio came to 4.5. Also, the results for the RBA in [10] and in [9] were 211% and 47%, respectively.

Source of the values: ChEMBL document CHEMBL1136773, “Bridged bicyclic cores containing a 1,1-diarylethylene motif are high-affinity subtype-selective ligands for the estrogen receptor” (J Med Chem, 2003).
